Measured values reported in paper PMC6032921 (Acta Physiologica (Oxford, England), 2018).

Experiments:
[1] = list of hypothermia‐inducing TRPV1 antagonists; cited from earlier work
TRPV1 [2] = conditions: cited from earlier work
rats [3] = conditions: cited from earlier work
rat TRPV1 channels [4] = target: T1, rat TRPV1 channels (Rattus norvegicus, UniProt O35433); experiment: ^45Ca^2+ uptake assay with scintillation counter, CHO cells expressing rat TRPV1; format: cell-based; conditions: pH 5.0
Summary of the method: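 CHO cells stably expressing rat TRPV1 were seeded 2 days before the assay (20,000 cells/well). Cells were exposed for 2 min at room temperature to test compound (200 pmol L⁻¹ to 4 μmol L⁻¹) with capsaicin (500 nmol L⁻¹) in HBSS pH 7.4 with BSA and HEPES, or with compound in MES buffer pH 5.0 with 30 mmol L⁻¹ HEPES. ⁴⁵Ca²⁺ (10 μCi mL⁻¹ final) was added for 2 min, cells were washed, and uptake was measured by scintillation counting.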

Trpv1 ^+/+ mice [5] = experiment: Abdominal T b in Trpv1 +/+ mice, telemetry, i.g. gavage; format: in vivo, mouse; conditions: 30 mg kg^−1 i.g., at 140 minutes
Trpv1 ^−/− mice [6] = experiment: Abdominal T b in Trpv1 −/− mice, telemetry, i.g. gavage; format: in vivo, mouse; conditions: 30 mg kg^−1 i.g.
Trpv1 ^+/+ mice [7] = experiment: Abdominal T b in Trpv1 +/+ mice, telemetry, i.p. catheter; format: in vivo, mouse; conditions: 10 mg kg^−1 i.p.
Summary of the method: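 Mice of both sexes (18‐27 g) were habituated to wire‐mesh confiners for 8 days. Under ketamine‐xylazine they were implanted intraperitoneally with a telemetry transmitter and a saline‐filled catheter, and tested 3‐6 days later. Test compound (0.75 mg mL⁻¹ in saline with 5% Tween‐80, warmed to 37°C) was given as a 10 mg kg⁻¹ bolus (~13 mL kg⁻¹) via the catheter, versus vehicle. Abdominal T_b was analysed by 2‐way ANOVA with Fisher's LSD.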

Trpv1 ^−/− mice [8] = experiment: Abdominal T b in Trpv1 −/− mice, telemetry, i.p. catheter; format: in vivo, mouse; conditions: 10 mg kg^−1 i.p.
TRPV1 [9] = conditions: cited from earlier work; for effect on TRPV1 activation by protons in vitro: ref Lehto et al 16
rat TRPV1 channels [10] = target: T1, rat TRPV1 channels; conditions: cited from earlier work
human TRPV1 channels = human TRPV1 channels (Homo sapiens, UniProt Q8NER1); conditions: cited from earlier work
corneal TRPV1 channels = corneal TRPV1 channels (Rattus norvegicus, UniProt O35433); experiment: Eye‐wiping test after intra‐abdominal RTX desensitization; format: in vivo; conditions: rats desensitized with RTX 20 μg kg^−1 i.p.
Summary of the method: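 This test was done 6‐16 days after i.p. RTX (20 μg kg⁻¹) or vehicle pre‐treatment of rats. Counts were compared between desensitized and sham‐desensitized rats by […] 2‐tailed Student's t test.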

humans = conditions: clinical trial in humans; cited from earlier work
rats [11] = conditions: rat models of inflammatory pain and heat hyperalgesia; cited from earlier work

T1 sequence (O35433 whole entry): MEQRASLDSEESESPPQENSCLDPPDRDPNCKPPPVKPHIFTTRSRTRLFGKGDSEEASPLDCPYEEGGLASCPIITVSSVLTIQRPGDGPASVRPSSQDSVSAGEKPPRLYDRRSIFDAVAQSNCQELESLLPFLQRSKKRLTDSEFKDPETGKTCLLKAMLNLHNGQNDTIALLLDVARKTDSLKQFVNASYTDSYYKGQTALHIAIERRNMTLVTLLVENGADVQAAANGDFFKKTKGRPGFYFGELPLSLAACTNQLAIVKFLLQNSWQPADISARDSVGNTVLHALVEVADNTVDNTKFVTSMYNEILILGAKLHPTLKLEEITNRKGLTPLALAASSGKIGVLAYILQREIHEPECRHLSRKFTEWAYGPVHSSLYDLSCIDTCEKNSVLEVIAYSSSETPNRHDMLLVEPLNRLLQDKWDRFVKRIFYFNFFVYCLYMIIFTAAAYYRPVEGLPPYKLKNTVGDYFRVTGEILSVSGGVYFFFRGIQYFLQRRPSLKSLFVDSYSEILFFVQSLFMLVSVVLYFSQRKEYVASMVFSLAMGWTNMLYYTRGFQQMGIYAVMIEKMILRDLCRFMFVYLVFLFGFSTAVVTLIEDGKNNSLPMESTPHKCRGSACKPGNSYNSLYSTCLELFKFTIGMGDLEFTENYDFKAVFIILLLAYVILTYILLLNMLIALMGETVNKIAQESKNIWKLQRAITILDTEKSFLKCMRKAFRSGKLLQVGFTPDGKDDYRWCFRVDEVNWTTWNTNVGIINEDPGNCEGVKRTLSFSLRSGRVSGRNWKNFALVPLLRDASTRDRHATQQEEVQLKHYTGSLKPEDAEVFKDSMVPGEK
Chain of human TRPV1 channels (Q8NER1 whole entry): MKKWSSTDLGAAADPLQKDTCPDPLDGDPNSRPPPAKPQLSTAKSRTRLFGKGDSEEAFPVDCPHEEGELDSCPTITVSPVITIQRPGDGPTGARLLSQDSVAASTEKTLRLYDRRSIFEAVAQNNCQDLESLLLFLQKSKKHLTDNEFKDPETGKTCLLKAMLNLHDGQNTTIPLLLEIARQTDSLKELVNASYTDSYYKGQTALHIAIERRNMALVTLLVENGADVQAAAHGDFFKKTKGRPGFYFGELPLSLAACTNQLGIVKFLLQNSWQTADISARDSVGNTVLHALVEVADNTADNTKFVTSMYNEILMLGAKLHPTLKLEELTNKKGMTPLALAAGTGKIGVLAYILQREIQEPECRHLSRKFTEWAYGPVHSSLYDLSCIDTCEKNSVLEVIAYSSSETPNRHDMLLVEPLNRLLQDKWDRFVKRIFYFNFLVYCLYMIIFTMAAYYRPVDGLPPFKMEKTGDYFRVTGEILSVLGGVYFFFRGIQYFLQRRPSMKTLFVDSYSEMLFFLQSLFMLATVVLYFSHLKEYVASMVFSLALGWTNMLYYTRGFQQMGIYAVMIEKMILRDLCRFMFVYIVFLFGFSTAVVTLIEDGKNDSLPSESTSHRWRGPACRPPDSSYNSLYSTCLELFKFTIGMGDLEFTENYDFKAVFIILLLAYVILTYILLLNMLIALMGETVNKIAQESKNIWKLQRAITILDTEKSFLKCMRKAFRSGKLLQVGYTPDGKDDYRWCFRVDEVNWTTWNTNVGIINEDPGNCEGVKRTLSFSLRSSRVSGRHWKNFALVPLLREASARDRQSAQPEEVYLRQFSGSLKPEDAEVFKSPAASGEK
Chain of corneal TRPV1 channels (O35433 whole entry): as the sequence (O35433 whole entry) above

C=C(C)[C@]12C[C@@H](C)[C@@]34O[C@](Cc5ccccc5)(O[C@@H]1[C@@H]3C=C(COC(=O)Cc1cc(I)c(O)c(OC)c1)C[C@]1(O)C(=O)C(C)=C[C@@H]41)O2 [5′‐I‐RTX, 5′‐iodo‐resiniferatoxin]
effect on deep body temperature (T b) [1]: cause hypothermia | TRPV1 agonistic or capsaicin‐potentiating activity (TRPV1 [2]): partial agonists

O=C(/C=C/c1ccc(C(F)(F)F)nc1N1CCCCC1)Nc1cccc2c1CC(O)CC2 (centres unmarked) [AMG0347]
effect on deep T b in rats (rats [3]): increase deep T b in rats

FC(F)(F)c1ccc(-c2cc(Nc3ccc4ncsc4c3)ncn2)c(NCC2CCCCC2)c1 [AMG7905]
effect on ^45Ca^2+ influx in the proton activation mode (rat TRPV1 channels [4]): concentration‐dependent potentiation | biggest intertreatment difference in T b (hypothermia vs vehicle) (Trpv1 ^+/+ mice [5]): 7.8 °C | effect on T b (Trpv1 ^−/− mice [6]): did not cause hypothermia | drop in T b compared to vehicle (Trpv1 ^+/+ mice [7]): > 2 °C | effect on T b (Trpv1 ^−/− mice [8]): neither A‐1165901 nor AMG7905 had any effect on T b | effect on deep body temperature (T b) [1]: cause hypothermia | TRPV1 agonistic or capsaicin‐potentiating activity (TRPV1 [2]): showed no TRPV1 agonistic or capsaicin‐potentiating activity | effect on TRPV1 activation by protons in vitro (TRPV1 [9]): potentiated TRPV1 activation by protons in vitro

O=C(/C=C/c1ccc(C(F)(F)F)cc1N1CCCCC1)Nc1cccc2c1C[C@H](O)C2 [AMG8562, (R, E)‐N‐(2‐hydroxy‐2,3‐dihydro‐1H‐inden‐4‐yl)‐3‐(2‐(piperidin‐1‐yl)‐4‐(trifluoromethyl)phenyl)‐acrylamide]
effect on deep body temperature (T b) [1]: cause hypothermia | TRPV1 agonistic or capsaicin‐potentiating activity (TRPV1 [2]): showed no TRPV1 agonistic or capsaicin‐potentiating activity | effect on TRPV1 activation by protons in vitro (TRPV1 [9]): potentiated TRPV1 activation by protons in vitro

CC(=O)Nc1nc2c(Oc3cc(-c4ccc(C(F)(F)F)cc4)ncn3)cccc2s1 [AMG 517]
effect on deep T b in rats (rats [3]): increase deep T b in rats

O=C(NCc1ccc(C(F)(F)F)cc1)Nc1cccc2cnccc12 [A‐425619, 1‐isoquinolin‐5‐yl‐3‐(4‐trifluoromethyl‐benzyl)‐urea]
effect on deep body temperature (T b) [1]: cause hypothermia | TRPV1 agonistic or capsaicin‐potentiating activity (TRPV1 [2]): showed no TRPV1 agonistic or capsaicin‐potentiating activity

Cc1ccc(N2c3cccc(C(=O)Nc4ccc(OCC(F)(F)F)nc4)c3OC[C@@H]2CO)nc1 [JTS‐653, (3S)‐3‐(hydroxymethyl)‐4‐(5‐methylpyridin‐2‐yl)‐N‐[6‐(2,2,2‐trifluoroethoxy)pyridin‐3‐yl]‐3,4‐dihydro‐2H‐benzo[b][1,4]oxazine‐8‐carboxamide]
effect on T b in rats (rats [3]): cause hyperthermia in rats | effect on proton‐induced activation of TRPV1 (rat TRPV1 channels [10]): potently block proton‐induced activation | effect on proton‐induced activation of TRPV1 (human TRPV1 channels): potently block proton‐induced activation

CC(C)(C)c1ccc(CNC(=S)NCc2ccc(NS(C)(=O)=O)c(F)c2)cc1 [JYL1421]
effect on deep body temperature (T b) [1]: cause hypothermia | TRPV1 agonistic or capsaicin‐potentiating activity (TRPV1 [2]): showed no TRPV1 agonistic or capsaicin‐potentiating activity

C=C(C)[C@]12C[C@@H](C)[C@@]34O[C@](Cc5ccccc5)(O[C@@H]1[C@@H]3C=C(COC(=O)Cc1ccc(O)c(OC)c1)C[C@]1(O)C(=O)C(C)=C[C@@H]41)O2 [RTX, resiniferatoxin]
eye‐wiping response to topical RTX in desensitized vs sham‐desensitized rats (corneal TRPV1 channels): no meaningful difference

O=C(Nc1ccc(C(F)(F)F)cn1)N1CC=C(c2ncc([C@H](O)CO)cc2Cl)CC1 [V116517, 4‐[3‐chloro‐5‐[(1S)‐1,2‐dihydroxyethyl]‐2‐pyridyl]‐N‐[5‐(trifluoromethyl)‐2‐pyridyl]‐3,6‐dihydro‐2H‐pyridine‐1‐carboxamide]
effect on T b in rats (rats [3]): causing hyperthermia in rats | effect on TRPV1 activation by protons (TRPV1 [9]): potently blocking TRPV1 activation by protons | effect on T b in humans (humans): caused no hyperthermia

Oc1cc2c(cc1O)CN(C(=S)NCCc1ccc(Cl)cc1)CCC2 [capsazepine]
effect on T b in rats (rats [3]): does not affect T b in rats | effect on proton activation of TRPV1 (rat TRPV1 channels [10]): no allosteric effect on proton activation | efficacy in pain models (rats [11]): efficacious
